pCIP destab: lowers stability of the mouse p/CIP coactivator protein; F442A p/CIP-EGFP cells, EGFP fluorescence, 16 h; decrease of EGFP signal, % at 10 µM; actives 0.01% (n = 290,000);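 active means EGFP signal decrease of at least 30% at 10 µM or well 3 SD below plate mean, unless failing retest; inactive means the rest, including hits failing retest or dose response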
V-ATPase pHluor: yeast V-ATPase proton transport regulation by pHLuorin. S. cerevisiae, pHLuorin cytosolic pH fluorescence. response, % at 10 µM. actives 0.37% (n = 350,000); in the data active means response mostly above about 7.3%, no sharp cut-off; inactive means mostly below about 5.4%; further: actives read high
Dynein transport: blocks dynein driven cargo transport along microtubules; 3617.4 mouse cells, GR-EGFP nuclear translocation imaging; test concentration mostly 20 µM; stimulated with dexamethasone, 1 µM; hits give low values; z-score, hits read low; actives 0.47% (n = 220,000);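 active means plate z-score of nuclear minus cytoplasmic receptor signal below a set negative limit, without overly bright fluorescence or cell loss, cut at about -3.5 in these data, passing the limit was not always enough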;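 further: z-score of nuclear minus cytoplasmic ring GR-EGFP intensity difference per well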
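Schedule: 48 h induction, then 1 h compound, then 30 min agonist, 37 °C. Buffer or medium: tetracycline-free induction medium containing charcoal-stripped FBS. Reagent: 1.0 µM final dexamethasone stimulus. Evaluation: nuclear versus cytoplasmic GR-EGFP signal, averaged per well. Signal: high-content fluorescence imaging after fixation.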
ABCB6 inh 2: human ABCB6 transporter inhibition. K562-ABCB6 porphyrin accumulation, flow cytometry, 1 h; hits give low values. fluorescence ratio to DMSO, % at 10 µM. actives 0.19% (n = 360,000);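 active means fluorescence ratio to DMSO below 75%, the collection mean minus 3 SD; inconclusive means too few cells collected in the well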;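 further: signal is porphyrin accumulated inside mitochondria; 100% equals median channel fluorescence of DMSO control wells; lower ratio means ABCB6 inhibition with less porphyrin fluorescence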
KCC2 mod: KCC2 (human) Cl- transport modulation; Q9H2X9; KCC2 cells, thallium flux FluoZin-2 fluorescence; B-score of Tl+ flux slope (higher = more flux/activation; lower = inhibition) at 10 µM; actives 2.2% (n = 190,000);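 active means thallium flux slope and its plate-corrected score both differing from the plate sample mean at a set confidence after two filtering rounds, in either direction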;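 further: slope of fluorescence scaled to starting intensity during 10 to 20 s after thallium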
Target sequence (Q9H2X9 whole entry, looked up): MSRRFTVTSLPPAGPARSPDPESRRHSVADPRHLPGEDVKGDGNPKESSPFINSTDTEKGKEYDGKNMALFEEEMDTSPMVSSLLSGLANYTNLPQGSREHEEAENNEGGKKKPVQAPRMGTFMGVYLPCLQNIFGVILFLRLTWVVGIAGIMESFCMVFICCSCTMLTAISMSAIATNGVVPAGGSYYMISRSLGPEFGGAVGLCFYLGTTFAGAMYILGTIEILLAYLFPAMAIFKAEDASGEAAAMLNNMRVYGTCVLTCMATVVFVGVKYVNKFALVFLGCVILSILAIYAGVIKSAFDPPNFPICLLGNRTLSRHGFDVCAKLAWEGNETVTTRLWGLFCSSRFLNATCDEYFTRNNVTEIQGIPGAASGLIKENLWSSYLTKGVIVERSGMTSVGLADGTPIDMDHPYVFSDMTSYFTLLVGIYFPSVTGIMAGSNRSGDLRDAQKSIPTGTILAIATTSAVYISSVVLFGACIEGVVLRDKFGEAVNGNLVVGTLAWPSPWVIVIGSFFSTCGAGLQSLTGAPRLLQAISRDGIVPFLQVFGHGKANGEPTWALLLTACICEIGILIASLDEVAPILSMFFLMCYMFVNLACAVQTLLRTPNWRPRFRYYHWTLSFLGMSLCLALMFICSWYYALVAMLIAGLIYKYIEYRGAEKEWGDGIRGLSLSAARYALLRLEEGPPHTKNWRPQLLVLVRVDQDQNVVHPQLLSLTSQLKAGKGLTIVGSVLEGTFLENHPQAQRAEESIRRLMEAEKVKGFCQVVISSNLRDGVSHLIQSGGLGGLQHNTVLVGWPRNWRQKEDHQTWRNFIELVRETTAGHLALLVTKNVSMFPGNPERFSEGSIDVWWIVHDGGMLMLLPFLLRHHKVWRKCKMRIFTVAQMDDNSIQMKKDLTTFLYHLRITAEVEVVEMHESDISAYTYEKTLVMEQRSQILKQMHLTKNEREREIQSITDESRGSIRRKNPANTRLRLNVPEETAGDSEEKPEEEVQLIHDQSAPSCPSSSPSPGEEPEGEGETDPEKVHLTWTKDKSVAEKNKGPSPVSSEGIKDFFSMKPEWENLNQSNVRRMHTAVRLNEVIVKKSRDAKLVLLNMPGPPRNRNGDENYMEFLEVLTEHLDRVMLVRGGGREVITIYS
Dynein confirm: dynein cargo transport inhibition, confirmation; shares compounds with Dynein transport; 3617.4 GR-EGFP nuclear translocation imaging, dexamethasone-induced; calls only at 20 µM; actives 69% (n = 1,000);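 active means inhibition of receptor movement into the nucleus at or above a set limit in both runs, with normal cell brightness and cell count; inconclusive means limit reached in only one run, brightness and count normal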;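 further: dexamethasone at 1 µM final in well for 30 min; nuclear minus cytoplasmic GR-EGFP mean intensity difference in channel 2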
An asterisk follows results filed as active; i = inactive; ? = inconclusive; nt = no result shown; + = active, no number. The full list was thinned out, with hits kept by preference.

SMILES	pCIP destab	V-ATPase pHluor	Dynein transport	ABCB6 inh 2	KCC2 mod	Dynein confirm
CSc1ccc(Cn2c(C)c(C(=O)NCc3cccc(Cl)c3)sc2=O)cc1	nt	nt	nt	95.0	nt	nt
N#CCCS(=O)(=O)c1nnnn1-c1ccccc1	-3.9	nt	-5.03*	nt	nt	?
Cc1ccc(N2C(=O)c3cccc4c(N)ccc(c34)C2=O)c2cccnc12	-674.5	-0.5	-5.35*	93.0	i	?
CCn1cc(C(=O)NCCc2ccccc2)c(=O)c2cc(S(=O)(=O)N3CCCC3)ccc21	12.6	1.2	-0.616	100.0	-0.76	nt
N#C/C(=C\c1cccc([N+](=O)[O-])c1)C(=O)NCc1ccc(Cl)cc1	-5.7	1.3	-6.8*	99.0	1.42	+
CCOC(=O)c1c(C)nsc1NC(=O)C1(C)CCN1C(=O)CC (stereo not drawn)	nt	nt	nt	104.0	nt	nt
Cc1c(-c2ccc(O)cc2)nc2nc(-c3ccccc3)c(-c3ccccc3)nn12	2.9	nt	-5.28	nt	i	+
O=c1oc(-c2ccccc2)nc2c1C1(CCCCC1)Cc1ccccc1-2	-24.3	-16.1	0.0908	105.0	-0.518	nt
O=C1C(Cl)=C(Nc2ccc3cn[nH]c3c2)C(=O)c2ccccc21	59.2*	0.8	-3.88*	65.0*	nt	+
N#C/C(=C/c1ccc(N2CCCCCC2)o1)c1ccc(Cl)cc1	-21.0	1.7	-6.15	203.0	nt	i
CCOC(=O)CN1C(=O)Nc2ccc(Br)cc2C1c1ccccc1 (stereo not drawn)	-19.2	-0.2	-0.736	92.0	0.161	nt
Cc1ccc(-n2nnnc2Sc2ccc(S(=O)(=O)NCCN(C)C)cc2[N+](=O)[O-])cc1	-2.2	-0.8	-3.95*	103.0	-0.0368	+
CN(C)S(=O)(=O)c1ccc(C(=O)OCC(=O)c2csc(N3CCCCC3)n2)cc1	nt	-4.1	nt	97.0	nt	nt
Cc1ccc(S(=O)(=O)/N=C(/c2ccccc2)N2CCOCC2)c(C)c1	-6.8	-0.3	-0.171	102.0	0.277	nt
Cc1ccccc1-n1sc2cc(F)ccc2c1=O	-7.2	3.5	-4.84*	98.0	1.36	+
COc1ccc(C(c2c(C)[nH]n(C(N)=S)c2=O)C(C#N)C#N)cc1 (stereo not drawn)	-8.5	5.9	-4.11*	92.0	0.0843	+
Cc1ccccc1Nc1nc(-c2cccnc2)nc2ccccc12	-14.2	1.7	0.271	99.0	-1.96	nt
Cc1ccc(N2CC(C(=O)OCC(=O)Nc3ccccc3C)CC2=O)cc1 (stereo not drawn)	nt	-2.8	nt	97.0	nt	nt
CCC(C)(C)c1ccc(OCCCC[n+]2cccc(C)c2)c(C(C)(C)CC)c1	1.3	1.7	-4.79*	99.0	0.845	i
CCOc1cc(/C=C2\C(=O)N(CCc3ccc(OC)c(OC)c3)C(C)=C2C(=O)OC)ccc1O	-0.2	-3.4	-4*	95.0	-0.0785	i
CN(C(=O)COC(=O)c1nc(Cl)c(Cl)c(Cl)c1Cl)C1CCS(=O)(=O)C1 (stereo not drawn)	-3.3	-2.0	-4.62*	105.0	0.916	+
Cc1ccccc1OC(C)C(=O)Nc1ccc(S(=O)(=O)N2CCCC2)cc1 (stereo not drawn)	-1.7	-6.0	nt	98.0	nt	nt
COc1ccccc1NS(=O)(=O)c1cc([N+](=O)[O-])ccc1N/N=C/c1sc(N2CCOCC2)nc1-c1ccccc1	-231.9	7.0	-11.8	i	0.292	i
CC(=O)c1sc2nc(-c3cccs3)cc(C(F)(F)F)c2c1N	-13.8	4.2	-4.29	i	-0.0303	+
O=C(CNC(=S)NC(=O)c1ccc(Cl)cc1)c1ccccc1	-10.4	-3.7	2.01	94.0	1.82	nt
SMILES	pCIP destab	V-ATPase pHluor	Dynein transport	ABCB6 inh 2	KCC2 mod	Dynein confirm
COc1ccc(Br)c(Cn2c(C)c(C(=O)NCc3ccc4c(c3)OCCO4)sc2=O)c1	nt	nt	nt	100.0	nt	nt
Cc1[nH]c2ccccc2c1/C=N/Nc1ccc([N+](=O)[O-])cc1S(=O)(=O)Nc1ccc(Cl)cc1	-31.1	-1.7	-5.35	876.0	-1.16	i
CSc1ccc(NS(=O)(=O)c2ccc(-n3cnnn3)cc2)cc1	-24.5	-5.7	nt	94.0	nt	nt
Cc1ccc(C(C[N+](=O)[O-])Sc2ccc(N)cc2)cc1 (stereo not drawn)	-19.1	2.7	-6.69*	98.0	nt	+
CC(C)NC(=O)CN(c1cccc(Br)c1)S(C)(=O)=O	-10.4	-0.8	0.243	96.0	1.11	nt
CCC1=C2CC[C@H]3C(=O)N(c4ccccc4)C(=O)[C@H]3[C@H]2[C@@]2(C)C(=NCc3ccccc3)OC(=O)N2C1=O	-0.4	2.1	-4.16*	97.0	0.651	+
Cc1cc(/C=C2\Sc3ccccc3N2C)cc(C)[n+]1CC1CCCO1 (stereo not drawn)	-66.2	-0.2	-5.63	357.0	i	i
Cc1ccc(C(=O)N/N=C2\CCCc3ccccc32)c(C)c1	9.7	-1.7	0.575	92.0	0.257	nt
O=C(NN1C(=O)c2ccc(-c3ccc4c(c3)C(=O)N(NC(=O)c3cccnc3)C4=O)cc2C1=O)c1cccnc1	4.2	-1.8	1.13	107.0	-0.301	nt
CCOc1ccc(C(=O)/C=C/c2cc(OC)c(OC)c(OC)c2)cc1	14.9	-1.3	-4.22*	100.0	0.136	+
CS(=O)(=O)c1ncc(Cl)c(C(=O)Nc2ccc3ccccc3c2)n1	-24.1	nt	-4.22*	98.0	-1.94	+
COc1ccccc1NC1=C(NC(C)=O)C(=O)c2ccccc2C1=O	-11.3	-6.3	-5.07*	102.0	nt	?
Cn1c(=O)oc2cc(S(=O)(=O)Nc3ccc(Cl)cc3)ccc21	3.6	4.4	nt	101.0	nt	nt
COc1ccccc1NS(=O)(=O)c1cc([N+](=O)[O-])ccc1N/N=C/c1c[nH]c2ccccc12	-78.4	2.3	-4.13	403.0	-0.0132	i
CCCCCCN1C=CC(=C/C=C(\C#N)C(=O)OCC)C=C1	-801.1	-0.6	-3.83	104.0	i	?
CCCN1C(=O)/C(=C/c2ccc(OCc3ccc(C(=O)O)cc3)c(OC)c2)NC1=S	nt	0.8	nt	101.0	nt	nt
Clc1ncnc2scc(C3COc4ccccc4O3)c12 (stereo not drawn)	7.7	2.9	-4.25*	97.0	0.668	+
CC(C)C1C(=O)N(Cc2cn(CCC3OCCCO3)nn2)CCS(=O)(=O)N1Cc1ccc(-c2ccc(F)nc2)cc1 (stereo not drawn)	nt	-0.2	nt	98.0	nt	nt
CCNc1ccc(Br)cc(C(=O)/C=C/c2ccc(Cl)cc2Cl)c1=O	2.7	-1.7	-5.45	168.0	0.688	+
O=C(Nc1ccc2c(c1)OCCO2)C(c1ccnc2ccccc12)N1CCC(Cc2ccccc2)CC1 (stereo not drawn)	nt	nt	nt	99.0	nt	nt
CCCCCC(=O)N1C[C@H](n2cc(-c3ccc(F)cc3)nn2)[C@@H](O)C[C@@H]1c1ccc(OC)cc1	nt	1.5	nt	88.0	nt	nt
CN1CCN(C2=C(Cl)C(=O)C(c3cnc(N4CCCCC4)s3)=C(Cl)C2=O)CC1	-15.5	16.7*	-4.71*	115.0	0.0626	+
CC(C)[C@@H]1Cc2[nH][nH]c(=O)c2[C@H](c2ccc(F)cc2)O1	nt	nt	nt	140.0	nt	nt
